Experimental data published in ChEMBL document CHEMBL4706631, “Potent and Selective Mitogen-Activated Protein Kinase Kinase 1/2 (MEK1/2) Heterobifunctional Small-molecule Degraders” (J Med Chem, 2020).
Activity calls are given as the source filed them. The calls are words filed in the database; no cut-off is given here.

test system: HT-29; assay: Antiproliferative activity against human HT-29 cells incubated for 3 days by WST8 assay; type: functional; details: HT-29, 72 h, time 3 day

| Compound | GI50 |
| --- | --- |
| Cc1ncsc1-c1ccc(CNC(=O)[C@@H]2C[C@@H](O)CN2C(=O)[C@@H](NC(=O)CCCCCCNCCCONC(=O)c2ccc(F)c(F)c2Nc2ccc(I)cc2F)C(C)(C)C)cc1 | 1400 nM |
| O=C1CCC(N2C(=O)c3cccc(NCCCCCCCNCCCONC(=O)c4ccc(F)c(F)c4Nc4ccc(I)cc4F)c3C2=O)C(=O)N1 (stereo not given) | 4500 nM |
| O=C1CCC(N2C(=O)c3cccc(NCCCCCCCCNCCCONC(=O)c4ccc(F)c(F)c4Nc4ccc(I)cc4F)c3C2=O)C(=O)N1 (stereo not given) | 3500 nM |
| Cc1ncsc1-c1ccc(CNC(=O)[C@@H]2C[C@@H](O)CN2C(=O)[C@@H](NC(=O)CNCCCONC(=O)c2ccc(F)c(F)c2Nc2ccc(I)cc2F)C(C)(C)C)cc1 | 1800 nM |
| Cc1ncsc1-c1ccc(CNC(=O)[C@@H]2C[C@@H](O)CN2C(=O)[C@@H](NC(=O)CCOCCOCCNCCCONC(=O)c2ccc(F)c(F)c2Nc2ccc(I)cc2F)C(C)(C)C)cc1 | 1600 nM |
| O=C1CCC(N2C(=O)c3cccc(NCCCCCNCCCONC(=O)c4ccc(F)c(F)c4Nc4ccc(I)cc4F)c3C2=O)C(=O)N1 (stereo not given) | 1800 nM |
| Cc1ncsc1-c1ccc(CNC(=O)[C@@H]2C[C@@H](O)CN2C(=O)[C@@H](NC(=O)CCOCCOCCOCCNCCCONC(=O)c2ccc(F)c(F)c2Nc2ccc(I)cc2F)C(C)(C)C)cc1 | 3300 nM |
| O=C1CCC(N2C(=O)c3ccc(NCCOCCOCCOCCNCCCONC(=O)c4ccc(F)c(F)c4Nc4ccc(I)cc4F)cc3C2=O)C(=O)N1 (stereo not given) | 1500 nM |
| O=C1CCC(N2C(=O)c3cccc(NCCOCCOCCNCCCONC(=O)c4ccc(F)c(F)c4Nc4ccc(I)cc4F)c3C2=O)C(=O)N1 (stereo not given) | 1300 nM |
| Cc1ncsc1-c1ccc(CNC(=O)[C@@H]2C[C@@H](O)CN2C(=O)[C@@H](NC(=O)CCCNCCCONC(=O)c2ccc(F)c(F)c2Nc2ccc(I)cc2F)C(C)(C)C)cc1 | 3100 nM |
| Cc1ncsc1-c1ccc(CNC(=O)[C@@H]2C[C@@H](O)CN2C(=O)[C@@H](NC(=O)CCCCNCCCONC(=O)c2ccc(F)c(F)c2Nc2ccc(I)cc2F)C(C)(C)C)cc1 | 3000 nM |
| Cc1ncsc1-c1ccc(CNC(=O)[C@@H]2C[C@@H](O)CN2C(=O)[C@@H](NC(=O)COCCOCCNCCCONC(=O)c2ccc(F)c(F)c2Nc2ccc(I)cc2F)C(C)(C)C)cc1 | 1600 nM |
| O=C1CCC(N2C(=O)c3ccc(NCCCCCCNCCCONC(=O)c4ccc(F)c(F)c4Nc4ccc(I)cc4F)cc3C2=O)C(=O)N1 (stereo not given) | 1100 nM |
| O=C1CCC(N2C(=O)c3cccc(NCCCCCCNCCCONC(=O)c4ccc(F)c(F)c4Nc4ccc(I)cc4F)c3C2=O)C(=O)N1 (stereo not given) | 3800 nM |
| Cc1ncsc1-c1ccc(CNC(=O)[C@@H]2C[C@@H](O)CN2C(=O)[C@@H](NC(=O)CCOCCNCCCONC(=O)c2ccc(F)c(F)c2Nc2ccc(I)cc2F)C(C)(C)C)cc1 | 4800 nM |
| O=C1CCC(N2C(=O)c3ccc(NCCOCCNCCCONC(=O)c4ccc(F)c(F)c4Nc4ccc(I)cc4F)cc3C2=O)C(=O)N1 (stereo not given) | 1400 nM |
| Cc1ncsc1-c1ccc(CNC(=O)[C@@H]2C[C@@H](O)CN2C(=O)[C@@H](NC(=O)COCCOCCOCCNCCCONC(=O)c2ccc(F)c(F)c2Nc2ccc(I)cc2F)C(C)(C)C)cc1 | 1300 nM |
| Cc1ncsc1-c1ccc(CNC(=O)[C@@H]2C[C@@H](O)CN2C(=O)[C@@H](NC(=O)COCCNCCCONC(=O)c2ccc(F)c(F)c2Nc2ccc(I)cc2F)C(C)(C)C)cc1 | 4000 nM |
| Cc1ncsc1-c1ccc(CNC(=O)[C@@H]2C[C@@H](O)CN2C(=O)[C@@H](NC(=O)CCCCCNCCCONC(=O)c2ccc(F)c(F)c2Nc2ccc(I)cc2F)C(C)(C)C)cc1 | 2100 nM |
| Cc1ncsc1-c1ccc(CNC(=O)[C@@H]2C[C@@H](O)CN2C(=O)[C@@H](NC(=O)CCNCCCONC(=O)c2ccc(F)c(F)c2Nc2ccc(I)cc2F)C(C)(C)C)cc1 | 5000 nM |
| O=C1CCC(N2C(=O)c3cccc(NCCOCCNCCCONC(=O)c4ccc(F)c(F)c4Nc4ccc(I)cc4F)c3C2=O)C(=O)N1 (stereo not given) | 1200 nM |
| Cc1ncsc1-c1ccc(CNC(=O)[C@@H]2C[C@@H](O)CN2C(=O)[C@@H](NC(=O)CCOCCOCCOCCOCCNCCCONC(=O)c2ccc(F)c(F)c2Nc2ccc(I)cc2F)C(C)(C)C)cc1 | 1700 nM |
| O=C1CCC(N2C(=O)c3cccc(NCCCCNCCCONC(=O)c4ccc(F)c(F)c4Nc4ccc(I)cc4F)c3C2=O)C(=O)N1 (stereo not given) | 1900 nM |

The next lines start with the values.

| GI50 | Compound |
| --- | --- |
| 1100 nM | O=C1CCC(N2C(=O)c3cccc(NCCCNCCCONC(=O)c4ccc(F)c(F)c4Nc4ccc(I)cc4F)c3C2=O)C(=O)N1 (stereo not given) |
| 1100 nM | O=C1CCC(N2C(=O)c3ccc(NCCOCCOCCNCCCONC(=O)c4ccc(F)c(F)c4Nc4ccc(I)cc4F)cc3C2=O)C(=O)N1 (stereo not given) |
| 1000 nM | O=C1CCC(N2C(=O)c3ccc(NCCCCNCCCONC(=O)c4ccc(F)c(F)c4Nc4ccc(I)cc4F)cc3C2=O)C(=O)N1 (stereo not given) |
| 800 nM | O=C1CCC(N2C(=O)c3cccc(NCCOCCOCCOCCNCCCONC(=O)c4ccc(F)c(F)c4Nc4ccc(I)cc4F)c3C2=O)C(=O)N1 (stereo not given) |
| 600 nM | Cc1ncsc1-c1ccc(CNC(=O)[C@@H]2C[C@@H](O)CN2C(=O)[C@@H](NC(=O)CCCCCCCCNCCCONC(=O)c2ccc(F)c(F)c2Nc2ccc(I)cc2F)C(C)(C)C)cc1 |
| 600 nM | O=C1CCC(N2C(=O)c3cccc(NCCOCCOCCOCCOCCNCCCONC(=O)c4ccc(F)c(F)c4Nc4ccc(I)cc4F)c3C2=O)C(=O)N1 (stereo not given) |
| 600 nM | O=C1CCC(N2C(=O)c3cccc(NCCOCCOCCOCCOCCOCCNCCCONC(=O)c4ccc(F)c(F)c4Nc4ccc(I)cc4F)c3C2=O)C(=O)N1 (stereo not given) |
| 500 nM | Cc1ncsc1-c1ccc(CNC(=O)[C@@H]2C[C@@H](O)CN2C(=O)[C@@H](NC(=O)CCCCCCCNCCCONC(=O)c2ccc(F)c(F)c2Nc2ccc(I)cc2F)C(C)(C)C)cc1 |
| 500 nM | O=C1CCC(N2C(=O)c3ccc(NCCCCCCCNCCCONC(=O)c4ccc(F)c(F)c4Nc4ccc(I)cc4F)cc3C2=O)C(=O)N1 (stereo not given) |
| 500 nM | O=C1CCC(N2C(=O)c3ccc(NCCOCCOCCOCCOCCNCCCONC(=O)c4ccc(F)c(F)c4Nc4ccc(I)cc4F)cc3C2=O)C(=O)N1 (stereo not given) |
| 500 nM | O=C1CCC(N2C(=O)c3ccc(NCCCNCCCONC(=O)c4ccc(F)c(F)c4Nc4ccc(I)cc4F)cc3C2=O)C(=O)N1 (stereo not given) |
| 500 nM | Cc1ncsc1-c1ccc(CNC(=O)[C@@H]2C[C@@H](O)CN2C(=O)[C@@H](NC(=O)CCCCCCCCCNCCCONC(=O)c2ccc(F)c(F)c2Nc2ccc(I)cc2F)C(C)(C)C)cc1 |
| 500 nM | O=C1CCC(N2C(=O)c3ccc(NCCCCCNCCCONC(=O)c4ccc(F)c(F)c4Nc4ccc(I)cc4F)cc3C2=O)C(=O)N1 (stereo not given) |
| 400 nM | O=C1CCC(N2C(=O)c3cccc(NCCNCCCONC(=O)c4ccc(F)c(F)c4Nc4ccc(I)cc4F)c3C2=O)C(=O)N1 (stereo not given) |
| 400 nM | Cc1ncsc1-c1ccc(CNC(=O)[C@@H]2C[C@@H](O)CN2C(=O)[C@@H](NC(=O)CCCCCCCCCCNCCCONC(=O)c2ccc(F)c(F)c2Nc2ccc(I)cc2F)C(C)(C)C)cc1 |
| 300 nM | O=C1CCC(N2C(=O)c3ccc(NCCCCCCCCNCCCONC(=O)c4ccc(F)c(F)c4Nc4ccc(I)cc4F)cc3C2=O)C(=O)N1 (stereo not given) |
| 300 nM | FC(F)c1nc2ccccc2n1-c1nc(N2CCOCC2)nc(N2CCOCC2)n1 [ZSTK-474] |
| 240 nM | Cc1ncsc1-c1ccc([C@H](C)NC(=O)[C@@H]2C[C@@H](O)CN2C(=O)[C@@H](NC(=O)CCCCCCCCCNCCCONC(=O)c2ccc(F)c(F)c2Nc2ccc(I)cc2F)C(C)(C)C)cc1 |
| 100 nM | CCCS(=O)(=O)Nc1ccc(F)c(C(=O)c2c[nH]c3ncc(-c4ccc(Cl)cc4)cc23)c1F [VEMURAFENIB] |
| 99 nM | Cc1ncsc1-c1ccc([C@H](C)NC(=O)[C@@H]2C[C@@H](O)CN2C(=O)[C@@H](NC(=O)CCCCCCCCCCCNCCCONC(=O)c2ccc(F)c(F)c2Nc2ccc(I)cc2F)C(C)(C)C)cc1 |
| 55 nM | Cc1ncsc1-c1ccc([C@H](C)NC(=O)[C@@H]2C[C@@H](O)CN2C(=O)[C@@H](NC(=O)CCCCCCCCCNCCCCONC(=O)c2ccc(F)c(F)c2Nc2ccc(I)cc2F)C(C)(C)C)cc1 |
| 43 nM | Cc1ncsc1-c1ccc([C@H](C)NC(=O)[C@@H]2C[C@@H](O)CN2C(=O)[C@@H](NC(=O)CCCCCCCCCCNCCCCONC(=O)c2ccc(F)c(F)c2Nc2ccc(I)cc2F)C(C)(C)C)cc1 |

test system: NCI-H3122; assay: Antiproliferative activity against human NCI-H3122 cells at 0.014 to 3.33 uM incubated for 3 days by WST8 assay; type: functional, cell-based; details: dose 0.014-3.33 µM, time 3.0 day
Summary of the method: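 NCI-H3122 cells were exposed to serial compound dilutions for 3 days, with WST-8 live-cell readout. Each concentration was run in triplicate. Student's t-test per concentration versus DMSO.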

| Compound | Activity |
| --- | --- |
| Cc1ncsc1-c1ccc([C@H](C)NC(=O)[C@H]2C[C@H](O)CN2C(=O)[C@@H](NC(=O)CCCCCCCCCCN(C)CCCONC(=O)c2ccc(F)c(F)c2Nc2ccc(I)cc2F)C(C)(C)C)cc1 | inactive |

test system: NCI-H3122; assay: Inhibition of ERK phosphorylation in human NCI-H3122 cells at 0.3 to 3 uM and incubated for 24 hrs by Western blot analysis; type: cell-based; details: dose 0.3-3 µM
Summary of the method: (§1)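 H3122 and SU-DHL-1 cells were treated with compounds, and MEK1/2, pMEK and pERK were assessed by Western blot of lysates.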

| Compound | inhibition |
| --- | --- |
| Cc1ncsc1-c1ccc([C@H](C)NC(=O)[C@H]2C[C@H](O)CN2C(=O)[C@@H](NC(=O)CCCCCCCCCCN(C)CCCONC(=O)c2ccc(F)c(F)c2Nc2ccc(I)cc2F)C(C)(C)C)cc1 | inactive |

test system: HT-29; assay: Inhibition of colony formation in human HT-29 cells at 10 to 100 nM incubated for 10 days by crystal violet staining based assay; type: functional, cell-based; details: dose 10-100 nM, time 10.0 day
Summary of the method: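 HT-29 clonogenic assay: cells were exposed to compounds for 10 days, then fixed and stained with crystal violet. Two independent experiments.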

| Compound | inhibition |
| --- | --- |
| Cc1ncsc1-c1ccc([C@H](C)NC(=O)[C@H]2C[C@H](O)CN2C(=O)[C@@H](NC(=O)CCCCCCCCCCN(C)CCCONC(=O)c2ccc(F)c(F)c2Nc2ccc(I)cc2F)C(C)(C)C)cc1 | inactive |

test system: HT-29; assay: Inhibition of ERK phosphorylation in human HT-29 cells at 0.3 to 3 uM incubated for 24 hrs by Western blot analysis; type: cell-based; details: dose 0.3-3 µM

| Compound | inhibition |
| --- | --- |
| Cc1ncsc1-c1ccc([C@H](C)NC(=O)[C@H]2C[C@H](O)CN2C(=O)[C@@H](NC(=O)CCCCCCCCCCN(C)CCCONC(=O)c2ccc(F)c(F)c2Nc2ccc(I)cc2F)C(C)(C)C)cc1 | inactive |

test system: SU-DHL-1; assay: Inhibition of ERK phosphorylation in human SU-DHL-1 cells at 0.3 to 3 uM and incubated for 24 hrs by Western blot analysis; type: cell-based; details: dose 0.3-3 µM; summary of the method: as §1

| Compound | inhibition |
| --- | --- |
| Cc1ncsc1-c1ccc([C@H](C)NC(=O)[C@H]2C[C@H](O)CN2C(=O)[C@@H](NC(=O)CCCCCCCCCCN(C)CCCONC(=O)c2ccc(F)c(F)c2Nc2ccc(I)cc2F)C(C)(C)C)cc1 | inactive |
